Entries after “also recorded” stand apart in the source; their conditions may differ.
What was measured:
GPR68 [1] = molecular target: T1, GPR68 (Homo sapiens, UniProt Q15743); assay: Split-luciferase; format: cell-based; conditions: for stimulation of cAMP production by benzodiazepines: 10 μM, pH 6.50 or 7.40
Method in brief: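 HEK293-T cells were co-transfected with receptor and GloSensor 7A reporter and plated at least 6 h at 15,000 cells/well in 1% dialysed FBS DMEM. Cells were loaded with 4 mM luciferin in drug buffer, pH 8.4, for 90 min at 37 °C; luciferin was then removed. Proton concentration-responses ran without and with rising test compound levels premixed in pH-adjusted HBSS/HEPES/MES (TAPS at high pH; BSA for some). Plates stood 20 min at room temperature before luminescence reading. Data were fitted to an allosteric operational model, with proton pEC50 as pKA.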

GPR68 [2] = molecular target: T1, GPR68; assay: Calcium mobilization assay; format: cell-based; conditions: 10 μM, GPR68 wild-type
Method in brief: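 HEK293-T cells were transfected, plated overnight in DMEM with 1% dialysed FBS at 15,000 cells/well, then loaded 60 min at 37 °C (5% CO2) with Fluo-4 Direct dye in drug buffer containing 2.5 mM probenecid, pH 8.0. Test compound was added first (10 μM final before the pH addition), followed by 10 min reading. pH solutions (HBSS, 7 mM each HEPES/HEPPS/MES, NaOH-adjusted) were then added. Fluorescence was read 1/s for 4 min and expressed as fold of basal; n=3.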

[3] = tested on: wild-type and GPR68 KO mice; assay: Fear conditioning; format: in vivo
[4] = cited from earlier work
GABAA receptor = assay: Radioligand binding profiling
Method in brief: (§1)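 Membranes came from animal brain tissue, stable cell lines or transiently transfected HEK293-T cells. Competition binding used a fixed radioligand concentration, incubated in the dark at 22 °C, and was ended by vacuum filtration onto GF/B filters, followed by beta counting. Values are mean pKi (n=2–4).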

GPR65 = GPR65 (Homo sapiens, UniProt Q8IYL9); assay: Split-luciferase cAMP reporter assay, GPR65; format: cell-based; conditions: for activity at GPR65: effect on proton response, cAMP; for inhibition of GPR65: receptors activated by protons or by BTB09089
Method in brief: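 GPR65 was co-transfected with the GloSensor reporter into HEK293-T cells, which were then luciferin-loaded (4 mM, pH 8.4, 90 min, 37 °C). Test compound was applied in pH-adjusted HBSS/HEPES/MES buffer for 20 min at room temperature. The receptor was activated either by protons at pH 7.40 or by 30 μM reference agonist at pH 8.40. Luminescence was normalised to buffer basal. Data come from at least three assays, each at least in triplicate (≥16 measurements total).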

GPR68 [5] = molecular target: T1, GPR68; assay: Yeast growth assay, GPR68 paired with chimeric Gq yeast; format: cell-based; conditions: library screen at 10 μM
Method in brief: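 Yeast with receptor were diluted in SD-His-Ura medium to OD600 0.02 final. Test compound was 10 μM final, in triplicate, with 3-amino-1,2,4-triazole (pH 5.4) at a level set by titration without ligand. Growth ran at 30 °C for 2–5 days. Cells were resuspended and read at OD600. % growth stimulation = […], given as mean ± SEM of three wells.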

GPR4 = GPR4 (Homo sapiens, UniProt P46093); assay: Split-luciferase cAMP reporter assay, GPR4; format: cell-based; conditions: effect on proton response
Method in brief: (§2)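 GloSensor cAMP assay in HEK293-T cells co-transfected with receptor (wild-type or mutant) and GloSensor 7A, plated at 15,000 cells/well for at least 6 h. Cells were loaded with luciferin (4 mM, pH 8.4, 90 min, 37 °C), which was then removed. Test compound was added in NaOH-adjusted pH solutions (HBSS, 10 mM HEPES, 10 mM MES), 20 min at room temperature. Luminescence is given as RLU fold of buffer basal. Curves were fitted with a 4-parameter logistic; n≥3.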

[6] = tested on: PKA and MAP kinase pathways; format: cell-based, human; conditions: 50 μM, 10 min, GPR68-expressing HEK293 cells
phosphodiesterases = assay: Phosphodiesterase inhibition
[7] = molecular target: GPR65 mutant receptors (D153A, R187L, F242A, Y272A) (Homo sapiens, UniProt Q8IYL9, D153A); assay: cAMP reporter assay at GPR65 mutant receptors; format: cell-based; conditions: GPR65 D153A
Method in brief: as §2

[8] = tested on: GPR65 mutant receptors (D153A, R187L, F242A, Y272A); assay: cAMP reporter assay at GPR65 mutant receptors; format: cell-based, human; conditions: GPR65 R187L, F242A, Y272A
Method in brief: as §2

5-HT2B = 5-HT2B (Homo sapiens, UniProt P41595); assay: Radioligand binding profiling; conditions: profiling against 58 GPCRs, ion channels, and transporters
Method in brief: as §1

GPR68 [9] = molecular target: T1, GPR68; assay: PI hydrolysis assay in GPR68-transfected HEK293-T cells; format: cell-based; conditions: 10 μM, under equilibrium
Method in brief: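 Transfected HEK293-T cells (24 h) were plated in 10% FBS DMEM. After 5 h they were labelled overnight with 3H-inositol (1 μCi/well) in inositol-free DMEM with 5% dialysed FBS. Cells were washed with HBSS, 10 mM HEPES, 10 mM MES, 20 mM LiCl, pH 8.4. pH-adjusted solutions containing 20 mM LiCl and 10 μM test compound were applied for 20 min. Extraction used 50 mM ice-cold formic acid, 4 °C for 30 min; extracts were bead-captured (4 °C, 30 min) and counted as cpm; n=3.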

A2A receptor = A2A receptor (Homo sapiens, UniProt P29274); assay: Radioligand binding profiling; conditions: profiling against 58 GPCRs, ion channels, and transporters
Method in brief: as §1

control HEK293 T cells = assay: cAMP reporter assay at control HEK293 T cells; format: cell-based, human
Method in brief: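 Control HEK293-T cells were run in the GloSensor cAMP format: luciferin loading at 4 mM, pH 8.4, 90 min, 37 °C, then removal. Test compound in pH-adjusted HBSS/HEPES/MES buffer was applied for 20 min at room temperature before luminescence reading. Results are normalised fold of basal from at least three assays, each at least in triplicate (≥16 measurements).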

[10] = cAMP production, proton as agonist

GPR65, sequence (Q8IYL9 whole entry): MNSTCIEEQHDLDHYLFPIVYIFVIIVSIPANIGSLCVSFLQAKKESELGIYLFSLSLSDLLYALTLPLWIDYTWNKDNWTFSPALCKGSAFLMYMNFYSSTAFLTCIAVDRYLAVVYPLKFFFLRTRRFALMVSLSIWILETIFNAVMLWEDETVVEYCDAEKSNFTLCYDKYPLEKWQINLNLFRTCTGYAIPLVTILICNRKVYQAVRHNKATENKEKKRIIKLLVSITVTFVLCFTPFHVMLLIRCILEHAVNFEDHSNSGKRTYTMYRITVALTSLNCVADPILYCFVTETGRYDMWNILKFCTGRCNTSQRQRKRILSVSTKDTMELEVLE
T1 sequence (Q15743 whole entry): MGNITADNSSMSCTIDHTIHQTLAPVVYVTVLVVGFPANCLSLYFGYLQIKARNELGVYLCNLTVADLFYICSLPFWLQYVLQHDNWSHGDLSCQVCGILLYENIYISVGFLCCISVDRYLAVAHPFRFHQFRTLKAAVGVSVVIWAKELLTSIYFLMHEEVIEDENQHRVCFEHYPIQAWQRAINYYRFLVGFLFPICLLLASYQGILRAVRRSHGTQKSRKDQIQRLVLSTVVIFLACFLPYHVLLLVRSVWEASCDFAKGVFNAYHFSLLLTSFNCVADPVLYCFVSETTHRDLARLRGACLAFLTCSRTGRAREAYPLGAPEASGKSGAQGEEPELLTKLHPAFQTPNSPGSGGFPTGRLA
GPR65 mutant receptors (D153A, R187L, F242A, Y272A) (Homo sapiens, UniProt Q8IYL9, D153A), sequence (Q8IYL9 whole entry D153A): as the sequence (Q8IYL9 whole entry) above, with D153A counted along it
GPR4, sequence (P46093 whole entry): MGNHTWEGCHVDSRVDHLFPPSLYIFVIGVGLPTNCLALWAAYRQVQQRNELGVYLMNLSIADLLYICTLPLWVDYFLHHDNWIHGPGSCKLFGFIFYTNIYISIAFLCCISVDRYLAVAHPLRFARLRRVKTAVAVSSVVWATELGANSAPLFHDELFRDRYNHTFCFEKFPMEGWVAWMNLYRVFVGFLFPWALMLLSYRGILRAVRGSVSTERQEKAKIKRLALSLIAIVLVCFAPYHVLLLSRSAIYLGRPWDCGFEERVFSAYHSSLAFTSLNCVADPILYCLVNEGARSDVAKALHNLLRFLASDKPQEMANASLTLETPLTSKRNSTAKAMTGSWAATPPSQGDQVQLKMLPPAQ
5-HT2B, sequence (P41595 whole entry): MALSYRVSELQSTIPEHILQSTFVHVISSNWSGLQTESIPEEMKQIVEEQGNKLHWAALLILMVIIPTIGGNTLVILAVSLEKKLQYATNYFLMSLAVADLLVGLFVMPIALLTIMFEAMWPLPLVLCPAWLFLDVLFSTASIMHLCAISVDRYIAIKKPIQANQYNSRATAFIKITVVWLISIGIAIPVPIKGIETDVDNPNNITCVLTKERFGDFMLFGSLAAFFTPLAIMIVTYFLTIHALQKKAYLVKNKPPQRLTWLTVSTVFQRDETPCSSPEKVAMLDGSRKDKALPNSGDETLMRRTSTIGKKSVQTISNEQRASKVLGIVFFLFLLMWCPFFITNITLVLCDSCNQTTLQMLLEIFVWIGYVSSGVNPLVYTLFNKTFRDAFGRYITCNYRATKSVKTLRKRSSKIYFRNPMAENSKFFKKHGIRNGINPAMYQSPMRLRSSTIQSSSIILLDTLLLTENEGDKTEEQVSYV
A2A receptor, sequence (P29274 whole entry): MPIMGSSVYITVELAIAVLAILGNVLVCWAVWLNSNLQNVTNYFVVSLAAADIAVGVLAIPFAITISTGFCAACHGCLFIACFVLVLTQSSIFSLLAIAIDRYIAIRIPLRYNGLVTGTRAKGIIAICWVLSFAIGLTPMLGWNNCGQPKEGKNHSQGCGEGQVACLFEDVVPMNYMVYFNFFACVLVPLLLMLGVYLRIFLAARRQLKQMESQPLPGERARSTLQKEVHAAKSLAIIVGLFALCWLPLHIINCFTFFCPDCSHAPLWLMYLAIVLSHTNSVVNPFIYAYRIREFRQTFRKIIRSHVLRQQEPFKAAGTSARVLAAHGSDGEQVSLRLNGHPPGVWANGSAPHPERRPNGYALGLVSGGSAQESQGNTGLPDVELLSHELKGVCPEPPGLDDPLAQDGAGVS

For O=C1CN=C(c2ccccc2Cl)c2cc([N+](=O)[O-])ccc2N1 [clonazepam], the “stimulation of cAMP production by benzodiazepines” value (“stimulation of cAMP production” for short) (GPR68 [1]) was “stimulated cAMP production in a GPR68- and pH-dependent manner”.
For Nc1nc(NCc2ccccc2)nc(-c2cccc(CO)c2)n1 [ZINC32547799], the “effect on proton-mediated calcium release” value (GPR68 [2]) was “little effect”, the learning and memory ([3]; wild-type mice) was “no measurable effect” and the “contextual and cue memory” value ([3]; wild-type mice, 10 mg/kg) was “no effect”. The learning ([3]; wild-type mice, 10 mg/kg) was “no effect”, the “contextual and cue memory” value ([3]; wild-type mice, 30 mg/kg) was “no effect” and the learning ([3]; wild-type mice, 30 mg/kg) was “enhanced”.
For O=C1Nc2ccc(Cl)cc2C(c2ccccc2Cl)=NC1O (centres unmarked) [lorazepam], the “concentration in plasma during treatment” value [4] is listed as “micromolar”, the “activity in panel of CNS targets” value (GABAA receptor) is listed as “substantial activity” and the “activity at GPR65” value (GPR65) is listed as “no activity”. For the same compound, the “stimulation of yeast growth” value (GPR68 [5]) was “more than two-fold”, the “stimulation of cAMP production” value (GPR68 [1]) was “stimulated cAMP production in a GPR68- and pH-dependent manner” and the “activity at GPR4” value (GPR4) was “no activity”. The “activation of PKA and MAP kinase pathways” value [6] was “activate”.
In the case of OC1CCC(Nc2nc(-c3ccccc3)nc3[nH]ccc23)CC1 (centres unmarked) [SLV320], the phosphodiesterase inhibition (phosphodiesterases) is reported as “potent phosphodieseterase inhibitor”.
With Nc1nc(-c2ccc(Cl)c(Cl)c2)c(-c2ccncc2)s1 [CGH2466] the phosphodiesterase inhibition (phosphodiesterases) was “potent phosphodieseterase inhibitor”, the “allosteric effect (qualitative comparison)” value (“allosteric effect” for short) (GPR68 [1]; [10]) was “much lower than that of ogerin” and the “GPR68 activity in the presence of Ro 20-1724” value (GPR68 [1]; with phosphodiesterase inhibitor Ro 20-1724) was “minimal activity”.
For CCCCNc1c(C(=O)OCC)c(C)nc2c1cnn2CC [tracazolate], the phosphodiesterase inhibition (phosphodiesterases) was “potent phosphodieseterase inhibitor”.
For Nc1nc(NCCCc2ccccc2)nc(-c2ccccc2CO)n1 [C3], the “allosteric effect” value (GPR68 [1]; [10]) was “reduced allostery”.
In the case of O=C1CCc2cc(-c3csc(NC(=O)c4ccc(-c5ccccc5F)o4)n3)ccc2N1 [ZINC9468042], the “inhibition of GPR65” value (GPR65) is reported as “GPR65-specific inhibition”.
For O=C1CN=C(c2ccccc2)c2cc(Cl)ccc2N1 [desmethyldiazepam], the “stimulation of cAMP production” value (GPR68 [1]) was “stimulated cAMP production in a GPR68- and pH-dependent manner”.
With O=C(Nc1nc(-c2ccc3c(c2)OCCO3)cs1)c1csnn1 [ZINC41613384] the “inhibition of GPR65” value (GPR65) was “GPR65-specific inhibition”.
For CN1N=C(SCc2ccc(Cl)cc2Cl)Sc2c1cnn(C)c2=O [BTB09089, reference compound], the “effect of D153A mutation on compound activity” value [7] was “no effect”, the “effect of R187L, F242A, Y272A mutations on compound activity” value [8] was “reduced the activity” and the “agonist activity at GPR65 (qualitative)” value (GPR65) was “weak agonist activity”. For the same compound, the “mode of action at GPR65” value (GPR65) was “allosteric agonist” and the “potentiation of proton efficacy/activity at GPR65” value (GPR65) was “failed to potentiate”.
For Nc1nc(NCCc2ccccc2)nc(-c2ccccc2CO)n1 [C2], the α-factor (GPR68 [1]; allosteric operational model, proton as agonist) was 22 and the “leftward shift of proton response relative to ogerin” value (GPR68 [1]; cAMP production) was 3 fold.
For O=C1CN=C(c2ccccc2F)c2cc(Cl)ccc2N1 [norfludiazepam], the “stimulation of cAMP production” value (GPR68 [1]) was “stimulated cAMP production in a GPR68- and pH-dependent manner”.
For Nc1nc(NCc2ccccc2)nc(-c2ccccc2CO)n1 [ogerin], the “effect on proton-mediated calcium release” value (GPR68 [2]) was “inhibited”, the “activity at GPR65” value (GPR65) was “minimal PAM activity” and the “affinity at 5-HT2B” value (5-HT2B) was “moderate affinity”. The “effect on proton activity in PI hydrolysis” value (GPR68 [9]) was “slightly potentiated”, the “allosteric effect” value (GPR68 [1]; [10]) was “much higher allosteric effect than lorazepam” and the “affinity at A2A receptor” value (A2A receptor) was “moderate affinity”. For the same compound, the “activity at GPR4” value (GPR4) was “minimal PAM activity”, the “activation of PKA and MAP kinase pathways” value [6] was “activate” and the memory retrieval ([3]; GPR68 KO mice, 10 mg/kg) was “no effect”. For the same compound, the contextual-based fear memory ([3]; WT mice, 10 mg/kg) was “attenuated” and the cue-based memory ([3]; WT mice, 10 mg/kg) was “without effects”.
For Cc1nc(-c2ncccn2)sc1C(=O)O[C@@H](c1ccccc1)c1ccncc1 [ZINC62678696], the “inhibition of GPR65” value (GPR65) was “GPR65-specific inhibition; also recorded: inhibited”.
With COc1ccc(-c2csc(NC(=O)CSc3nc[nH]n3)n2)cc1OC [ZINC13684400] the “effect of D153A mutation on compound activity” value [7] was “much reduced the activity”, the “effect of R187L, F242A, Y272A mutations on compound activity” value [8] was “reduced the activity” and the “mode of action at GPR65” value (GPR65) was “allosteric agonist”. The “potentiation of proton efficacy/activity at GPR65” value (GPR65) was “did not potentiate”, the “agonist activity at GPR65” value (GPR65; pH 8.40) was “over 2 fold of basal” and the “activity at control cells” value (control HEK293 T cells) was “without measurable activity”.
For Nc1nc(NCCCCc2ccccc2)nc(-c2ccccc2CO)n1 [C4], the “allosteric effect” value (GPR68 [1]; [10]) was “reduced allostery”.
